# Screening data (PubChem)
# GPR7 antagonist – GPR7 receptor antagonists, primary screen, cell-based, fluorescence, single concentration. GPR7-expressing cells, fluorescence antagonist assay. Neuropeptides B/W receptor type 1 (Homo sapiens), P48145. inhibition, % at 4.4 µM. 1.1% of 290,000 active; in the data active means inhibition above about 16%, passing the limit was not always enough;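 further: cells stimulated with the agonist NPW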
# Target sequence (P48145 whole entry, looked up): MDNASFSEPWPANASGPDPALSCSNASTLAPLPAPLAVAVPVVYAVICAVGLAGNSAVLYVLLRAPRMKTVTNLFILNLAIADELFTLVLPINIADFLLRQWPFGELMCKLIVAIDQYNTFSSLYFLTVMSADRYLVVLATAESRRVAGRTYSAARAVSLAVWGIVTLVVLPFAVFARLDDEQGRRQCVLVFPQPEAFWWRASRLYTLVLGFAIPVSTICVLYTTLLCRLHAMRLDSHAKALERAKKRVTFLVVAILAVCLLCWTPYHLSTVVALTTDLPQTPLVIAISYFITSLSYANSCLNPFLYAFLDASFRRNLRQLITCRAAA
# TAAR1 antag – human TAAR1 antagonists, primary screen, Fluo-8 calcium fluorescence, CHO RD-HGA16 cells | AID 624466, 2012 | 1.5% of 360,000 active | antagonist | Trace amine-associated receptor 1 (Homo sapiens), Q96RJ0 | inhibition, % at 3 µM;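 active means inhibition above a per-plate cutoff, the mean inhibition of test compounds on that plate plus 3 SD, cut at about 49% in these data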
#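 Material: CHO RD-HGA16 cells bearing hTAAR1; compound dosing: one-point dosing, 3 µM nominal final; schedule: dye loading 75 min at 37 °C, then 30 min room temperature; measured by: calcium fluorescence with Fluo-8; control set: vehicle and agonist controls; replication: n of 1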
# CHO parental Ca – ATP-evoked calcium signal inhibitors, parental CHO, primary screen, counter-screen for OX1R antagonist project, cell-based, fluorescence, Fluo-8 calcium dye. parental CHO-K1, ATP-induced calcium, Fluo-8 fluorescence. 0.63% of 330,000 active. inhibition, % at 5.6 µM;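 active means inhibition above that plate's mean sample inhibition plus 3 SD, cut at about 26% in these data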
#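 Assay system: untransfected parental CHO cell line. Also added: ATP agonist challenge. Dosing: one dose, 5.6 µM nominal. Measured by: Fluo-8 fluorescence. Read-out: % inhibition. Benchmarks: ATP wells versus no-ATP DMSO wells. Repeats: no replicates.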
# OX1R antag-1 – antagonists of human orexin 1 receptor (OX1R) | OX1R-expressing cells, FRET antagonist read-out | 1.8% of 330,000 active | Orexin/Hypocretin receptor type 1 (Homo sapiens), O43613 | inhibition, % at 6.6 µM | AID 485270, 2010; in the data active means inhibition mostly above about 38%, no sharp cut-off; inactive means mostly below about 40%
# Target sequence (O43613 whole entry, looked up): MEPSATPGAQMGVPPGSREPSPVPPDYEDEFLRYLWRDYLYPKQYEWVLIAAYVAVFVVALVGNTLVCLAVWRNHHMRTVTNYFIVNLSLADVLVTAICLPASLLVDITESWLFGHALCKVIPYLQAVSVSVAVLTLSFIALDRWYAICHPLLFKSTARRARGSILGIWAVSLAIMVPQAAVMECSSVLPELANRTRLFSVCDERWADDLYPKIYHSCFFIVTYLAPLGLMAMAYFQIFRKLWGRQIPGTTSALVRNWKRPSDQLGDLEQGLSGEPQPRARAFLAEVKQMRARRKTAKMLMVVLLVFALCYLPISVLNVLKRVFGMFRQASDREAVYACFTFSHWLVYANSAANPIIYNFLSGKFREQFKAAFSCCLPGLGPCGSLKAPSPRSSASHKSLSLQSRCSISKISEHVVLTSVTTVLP
# TAAR1 agonist – human TAAR1 agonists, primary screen, Fluo-8 calcium fluorescence, CHO RD-HGA16 cells; vehicle wells 0%, saturating PEA agonist 100%; activation, % at 3 µM; 0.99% of 360,000 active; Trace amine-associated receptor 1 (Homo sapiens), Q96RJ0; AID 624467, 2012;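 active means activation above the mean activation of all test compounds in the run plus 3 SD, cut at about 38% in these data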
#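 test system = CHO RD-HGA16 cells carrying human TAAR1 plus Gα16 | schedule = 17-24 h seeding, 75 min 37 °C dye, 30 min RT | compound dosing = 3 µM single concentration | control set = DMSO and PEA EC100 | replicates = n 1 | signal = Fluo-8 fluorescence, 5 s baseline then 140 s kinetic read | measure = percent activation vs PEA EC100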
# OX1R antag-2 – OX1R (HCRTR1) antagonists, primary screen, fluorescence, CHO/OX1R cells, Fluo-8 calcium, orexin A; inhibition, % at 5 µM; Orexin/Hypocretin receptor type 1 (Homo sapiens), O43613; AID 434989, 2010; 0.43% of 330,000 active; Fluo-8 calcium fluorescence;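 active means inhibition above its plate's threshold, mean inhibition of all tested compounds on the plate plus 3 SD, cut at about 37% in these data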
# TAAR1 nonsel count – nonselective antagonists in TAAR1 counter-screen cells, counter-screen for hTAAR1 antagonist project, cell-based, fluorescence, calcium | shares compounds with TAAR1 antag | counterscreen cell line, antagonist mode | inhibition, % at 3 µM | 77% of 2,400 active | AID 651780, 2012; in the data active means inhibition above about 22%;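 further: CHO-Ga16 host cells stimulated with ATP at an EC80 level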
# TAAR1 ant conf – human TAAR1 antagonists, retest of hits, confirmation, cell-based, fluorescence | AID 651785, 2012 | shares compounds with TAAR1 antag | 40% of 2,400 active | TAAR1-expressing cells, fluorescence antagonist read-out | inhibition, % at 3 µM; in the data active means inhibition above about 49%;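 further: CHO-Ga16 host cells challenged with agonist PEA near its EC80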
# Ga16 ag counter – calcium activation in Ga16-expressing cells, counter-screen for TAAR1 antagonist project, cell-based, fluorescence. shares compounds with TAAR1 antag. agonist counterscreen. activation, % at 3 µM. 18% of 2,400 active. AID 651953, 2012; in the data active means activation above about 12%
# TAAR1 ag count – TAAR1 activation by candidate antagonists – cell-based, fluorescence, counter-screen for TAAR1 antagonist project; 2% of 2,400 active; hTAAR1 cell line, agonist mode; activation, % at 3 µM; shares compounds with TAAR1 antag; in the data active means activation above about 37%;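 further: CHO cells stably expressing TAAR1 with calcium dye readout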
# A number is an active result; i = inactive; nt = no result shown. In the library only some 4.5% were active in any assay of this set; here they are far more common.
SMILES,GPR7 antagonist,TAAR1 antag,CHO parental Ca,OX1R antag-1,TAAR1 agonist,OX1R antag-2,TAAR1 nonsel count,TAAR1 ant conf,Ga16 ag counter,TAAR1 ag count
O=C1CCc2ccc(OCCCCN3CCN(c4cccc(Cl)c4Cl)CC3)cc2N1,i,63,i,i,i,i,46,i,16,i
Cc1cc(C)nc(NC(=NCCc2c[nH]c3ccccc23)NC(=O)c2ccco2)n1,i,68,i,i,i,i,28,53,i,i
CCOc1ccc(NC(=O)CN(C)C(=O)c2cc(C3CC3)nn2-c2ccccc2)cc1OCC,nt,i,nt,nt,i,nt,nt,nt,nt,nt
Oc1cccc(Nc2c3ccccc3nc3ccccc23)c1,i,i,i,i,i,i,nt,nt,nt,nt
CC(C)(C)NC(=O)CCN(/N=C/c1ccccc1O)C1=NS(=O)(=O)c2ccccc21,i,59,i,i,i,i,25,i,12,i
NC(=NCc1ccccc1)c1cccc([N+](=O)[O-])c1,i,i,i,i,i,i,nt,nt,nt,nt
CSCCC(NC(=O)c1ccco1)C(=O)N1CCN(c2ccccc2O)CC1 (stereo not drawn),nt,i,i,i,i,i,nt,nt,nt,nt
N#C/C(=C\c1ccncc1)c1nc2ccccc2[nH]1,i,i,nt,nt,i,nt,nt,nt,nt,nt
O=C(N=Nc1c(O)n(Cc2ccccc2)c2ccccc12)c1ccc(O)cc1,i,51.0,i,i,i,i,i,i,i,i
CN(Cc1ccccc1)S(=O)(=O)c1nnc(NC(=O)c2ccc(F)cc2)s1,i,i,i,i,i,i,nt,nt,nt,nt
Cc1cc(OC(F)F)ccc1NC(=O)Nc1ccc2c(c1)OCO2,i,i,i,i,i,i,nt,nt,nt,nt
Nc1ccc(-c2nc3ccc(N)cc3[nH]2)cc1,i,i,i,i,i,i,nt,nt,nt,nt
O=C(CSc1nc(-c2ccccc2)nc2ccc(F)cc12)Nc1cccc(C(=O)O)c1,i,62.7,i,i,i,i,31.1,48.8,i,i
O=C(N/N=C\c1ccc(COc2ccc([N+](=O)[O-])cc2)o1)c1cccc(Cl)c1,i,55.8,i,i,i,i,25.5,i,i,i
COc1ccccc1OCC(=O)Nc1cccc(-c2nc3ccccc3o2)c1,i,66,i,i,i,i,33,i,i,i
CC(C)(CO)NS(=O)(=O)c1ccc2c(c1)Cc1cc(S(=O)(=O)NC(C)(C)CO)ccc1-2,i,i,i,i,i,i,nt,nt,nt,nt
CC(C)CC(N)c1csc(NC(=O)Nc2ccccc2Cc2ccccc2)n1 (stereo not drawn),nt,i,nt,nt,i,nt,nt,nt,nt,nt
O=C(Cn1nc(C(=O)O)c2ccccc2c1=O)Nc1cccc(S(=O)(=O)N2CCCC2)c1,nt,i,nt,nt,i,nt,nt,nt,nt,nt
O=C(Cc1ccccc1)NCC1CCCO1 (stereo not drawn),i,i,i,i,i,i,nt,nt,nt,nt
COc1cccc(OC)c1OCCOc1ccc(C(=O)c2ccccc2)cc1,i,51.6,i,i,i,i,31.1,58.7,i,i
Cc1sc2ncnc(N3CCC(C(=O)NNC(=O)COc4ccc(Br)cc4)CC3)c2c1C,nt,76,i,63,i,i,42,53,12,i
COC(=O)[C@H]1[C@@H](O)[C@@]2(O)c3c(OC)cc(OC)cc3O[C@@]2(c2ccc(OC)cc2)[C@@H]1c1ccc(F)cc1,nt,i,nt,nt,i,nt,nt,nt,nt,nt
COc1ccc(CN2CCN(C(=O)c3cc(-c4cccnc4)nc4ccc(Cl)cc34)CC2)c(OC)c1OC,i,72.3,i,i,i,i,32.2,54.3,i,i
C[C@@H]1COC(=O)[C@H](Cc2ccc(F)cc2)CC/C=C\C[C@@H](CC(=O)NCCO)C(=O)N1,nt,i,i,i,i,i,nt,nt,nt,nt
O=C(CCN1C(=O)CSc2ccccc21)Nc1ccc(C(F)(F)F)cc1,nt,61.7,i,i,i,i,i,i,i,i
SMILES,GPR7 antagonist,TAAR1 antag,CHO parental Ca,OX1R antag-1,TAAR1 agonist,OX1R antag-2,TAAR1 nonsel count,TAAR1 ant conf,Ga16 ag counter,TAAR1 ag count
COc1ccc(C(=O)Nc2cccc(/C=C/c3nc4ccccc4c(=O)[nH]3)c2)cc1,i,54.6,i,i,i,i,i,i,i,i
COc1ccc(NC(=O)N2CCN(c3nc(-c4cccc(OC)c4)cs3)CC2)cc1,i,64,i,i,i,i,38,59,i,i
Nc1nc2c(ncn2[C@@H]2O[C@H](C(=O)N[C@@H](Cc3ccccc3)C(=O)NCC3CCCCC3)[C@@H](O)[C@H]2O)c(=O)[nH]1,nt,i,nt,nt,i,nt,nt,nt,nt,nt
CCN(Cc1ccccc1)Cc1nc(CCc2ccccc2)no1,i,i,i,i,i,i,nt,nt,nt,nt
CCOc1ccc(S(=O)(=O)N2CCC(C(=O)NCc3ccncc3)CC2)cc1C,i,i,i,i,i,i,nt,nt,nt,nt
O=C(COC(=O)c1cccc(S(=O)(=O)NCc2ccccc2)c1)c1ccc2c(c1)OCCO2,i,62.7,i,i,i,i,34.5,48.6,i,i
CCC1(CC)NC(=O)N(CC(=O)OCC(=O)Nc2cc(OC)ccc2OC)C1=O,nt,i,i,i,i,i,nt,nt,nt,nt
COc1ccc(NC(=O)N(C)C[C@H]2Oc3ccc(NC(=O)Nc4ccc5c(c4)OCO5)cc3C(=O)N([C@H](C)CO)C[C@@H]2C)cc1,nt,i,nt,nt,i,nt,nt,nt,nt,nt
Cc1ccc(-c2nn3c(C)nnc3s2)cc1NC(=O)c1cccs1,i,i,i,i,i,i,nt,nt,nt,nt
Cc1ccccc1N1CCN(C2CCCN(C(=O)c3cn4cccc(C)c4n3)C2)CC1 (stereo not drawn),i,57.2,nt,nt,i,nt,29.6,i,i,i
O=C(c1cc(-c2ccncc2)nc2ccc(Cl)cc12)N1CCN(Cc2ccc3c(c2)OCO3)CC1,i,58.5,i,i,i,i,31.8,53.1,i,i
CC1CCC(NC(=O)c2cccc(S(=O)(=O)N3CCOCC3)c2)CC1 (stereo not drawn),nt,i,nt,nt,i,nt,nt,nt,nt,nt
O=C(c1cc(-c2cccc3ccccc23)nc2ccccc12)N1CCN(CCO)CC1,nt,54,i,i,i,i,28,i,i,i
COc1cc(C(=O)N/N=C/c2ccc(OC(=O)c3ccccc3Cl)cc2)ccc1O,i,80,i,i,i,i,30,58,i,i
Clc1ccc(-c2nc3ccc(Br)cn3c2Cc2cccc(Cl)c2)cc1,nt,i,nt,nt,i,nt,nt,nt,nt,nt
